The values below come from ChEMBL document CHEMBL1136933 (J Med Chem, 2009).

Active and inactive are the calls of the source. No cut-off for these calls is given here. A value given as a limit tells only on which side of the number the result lay.

Data set [1] addresses Muscarinic acetylcholine receptor M3 (Homo sapiens, UniProt P20309). The data set is described as follows: Activation of human muscarinic M3 receptor expressed in CHO cells coexpressing Gq protein assessed as potentiation of acetylcholine-induced intracellular Ca2+ mobilization. Type of data set: functional, cell-based. The gist of the method: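 Calcium flux assay. Stable CHO lines were seeded at 5 × 10^4 cells/well (M1, M3, M5) or 6 × 10^4 cells/well (Gqi5 M2, M4) and grown overnight at 37 °C, 5% CO2. Cells were loaded 1 h at 37 °C with 2 µM Fluo-4 AM. […] At least three independent determinations, each in duplicate or more.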
On the technique in general: A change in cytosolic calcium serves as a functional read-out for many receptors and channels.

A short description of data set [2]: Apparent oral volume of distribution in Sprague-Dawley rat plasma at 10 mg/kg, ip. Type of data set: ADME, organism-based. Conditions: read-out: Vc/F. Details: dose 10 mg/kg. The method in brief:
(§1)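 Male Sprague-Dawley rats (225-250 g) dosed ip at 10 mg/kg as a 5 mg/ml micro-suspension in 10% Tween 80 in sterile water. Plasma and brain sampled at 0.5, 1, 3 and 6 h, three animals per time point. Quantified by protein precipitation and LC-MS/MS against an internal standard. Brain values corrected for residual blood. PK parameters derived by noncompartmental analysis.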

The target of data set [3] is T1, Muscarinic acetylcholine receptor M4 (Rattus norvegicus) (UniProt P08485).
T1 sequence (whole entry): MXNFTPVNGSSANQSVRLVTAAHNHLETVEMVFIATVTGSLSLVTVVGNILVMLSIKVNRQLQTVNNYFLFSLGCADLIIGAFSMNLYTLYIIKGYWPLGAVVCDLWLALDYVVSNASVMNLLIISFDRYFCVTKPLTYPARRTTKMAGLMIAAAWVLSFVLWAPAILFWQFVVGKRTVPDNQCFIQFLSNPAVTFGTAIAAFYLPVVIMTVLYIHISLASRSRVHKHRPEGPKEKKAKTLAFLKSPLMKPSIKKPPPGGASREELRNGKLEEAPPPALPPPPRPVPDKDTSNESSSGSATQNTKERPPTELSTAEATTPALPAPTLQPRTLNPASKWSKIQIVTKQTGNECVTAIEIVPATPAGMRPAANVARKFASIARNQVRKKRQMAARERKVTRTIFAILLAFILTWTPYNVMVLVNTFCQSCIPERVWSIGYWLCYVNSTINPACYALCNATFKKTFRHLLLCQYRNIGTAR
Put plainly: Activation of rat muscarinic M4 receptor expressed in CHO cells coexpressing chimeric Gqi5 protein assessed as potentiation of acetylcholine-induced intracellular Ca2+ mobilization up to 30 uM. Format: functional, cell-based.

Data set [4] is described as follows: Cmax in Sprague-Dawley rat brain at 10 mg/kg, ip within 1 hr. Format: ADME, organism-based. Details: dose 10 mg/kg, route intraperitoneal. The gist of the method: as §1

Chain of Muscarinic acetylcholine receptor M3 (P20309 whole entry): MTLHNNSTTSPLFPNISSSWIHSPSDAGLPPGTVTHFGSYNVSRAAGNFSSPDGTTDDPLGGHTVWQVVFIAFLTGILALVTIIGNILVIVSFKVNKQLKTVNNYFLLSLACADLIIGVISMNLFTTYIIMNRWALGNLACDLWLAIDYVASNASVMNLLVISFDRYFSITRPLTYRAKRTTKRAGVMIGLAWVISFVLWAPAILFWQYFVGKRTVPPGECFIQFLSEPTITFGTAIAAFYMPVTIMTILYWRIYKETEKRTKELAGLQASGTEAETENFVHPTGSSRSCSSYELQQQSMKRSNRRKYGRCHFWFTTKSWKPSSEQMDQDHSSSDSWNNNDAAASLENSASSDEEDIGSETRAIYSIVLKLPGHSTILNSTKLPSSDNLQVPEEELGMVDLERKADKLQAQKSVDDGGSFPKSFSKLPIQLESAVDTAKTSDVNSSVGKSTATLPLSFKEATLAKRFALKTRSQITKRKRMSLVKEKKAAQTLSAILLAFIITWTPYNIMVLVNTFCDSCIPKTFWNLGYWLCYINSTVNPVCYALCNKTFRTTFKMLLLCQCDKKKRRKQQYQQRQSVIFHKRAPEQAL

In the case of `COc1ccc(CN2C(=O)C(=O)c3cc(OC(F)(F)F)ccc32)cc1`, the EC50 in data set [1] was over 30 µM. The Vd/F in data set [2] is 59.6 L/kg. Also, the outcome in data set [3] was inactive. Besides, the peak level in data set [4] (Cmax) was 43.1 ng/mL.

What is called EC50 is the concentration that produces a half-maximal response. By Cmax is commonly meant the maximum level reached in the sampled fluid or tissue.
